Results reported in ChEMBL document CHEMBL5329164, “Design, synthesis, and evaluation of BTK-targeting PROTACs with optimized bioavailability in vitro and in vivo” (RSC Med Chem, 2023).
The source made the active and inactive calls. The rule behind the calls is not given here.

Key:
[1] = Solubility in DMSO:Cremophor EL:1xPBS mixture at 10 mg/ml; type: physicochemical
[2] = Solubility in DMSO:Cremophor EL:1xPBS mixture at 10 mg/ml incubated for 7 days; type: physicochemical; conditions: 168 h, time 7 day
[3] = Stability in rat liver microsomes assessed as intrinsic clearance measured per mg protein at 1 uM preincubated for 10 mins followed by reaction initiation measured upto 60 mins in presence of NADPH; type: ADME, Microsome; conditions: time < 70 min, read-out: CLH
Summary of the method: (§1)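 Compound at 1 μM final was incubated with 0.5 mg/mL mouse, rat, dog, monkey or human liver microsomes in 100 mM PBS, pH 7.4, with 1 mM NADPH at 37 °C after a 10 min preincubation. Reactions were stopped at 0, 5, 15, 30 and 60 min with ice-cold acetonitrile containing tolbutamide. Supernatants were taken for bioanalysis.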

[4] = Stability in monkey liver microsomes assessed as half life at 1 uM preincubated for 10 mins followed by reaction initiation measured upto 60 mins in presence of NADPH; type: ADME, Macaca mulatta, Microsome; conditions: rhesus monkey, time < 70 min; summary of the method: as §1
[5] = Stability in dog liver microsomes assessed as intrinsic clearance measured per mg protein at 1 uM preincubated for 10 mins followed by reaction initiation measured upto 60 mins in presence of NADPH; type: ADME, Canis lupus familiaris, Microsome; conditions: time < 70 min, read-out: CLH; summary of the method: as §1
[6] = Stability in mouse liver microsomes assessed as half life at 1 uM preincubated for 10 mins followed by reaction initiation measured upto 60 mins in presence of NADPH; type: ADME, Microsome; conditions: time < 70 min; summary of the method: as §1
[7] = Stability in human liver microsomes assessed as intrinsic clearance measured per mg protein at 1 uM preincubated for 10 mins followed by reaction initiation measured upto 60 mins in presence of NADPH; type: ADME, Microsome; conditions: time < 70 min, read-out: CLH; summary of the method: as §1
[8] = AUClast in BALB/c mouse at 5 mg/kg, po measured for 24 hrs by LCMS analysis; type: ADME, organism-based; parameters: dose 5 mg/kg, time 24 hrs, route po; conditions: in vivo
Summary of the method: (§2)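 Male Balb/c mice, 9 per group, dosed intragastrically at 5 mg/kg; the same compounds were also given iv at 2 mg/kg. Blood was drawn into EDTA-K2 tubes at 0.25, 0.5, 1, 2, 4, 6, 8 and 24 h. Plasma proteins were precipitated with acetonitrile containing tolbutamide. Quantification was by LC-MS on a C18 column with a formic acid water/acetonitrile gradient.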

[9] = Stability in rat liver microsomes assessed as half life at 1 uM preincubated for 10 mins followed by reaction initiation measured upto 60 mins in presence of NADPH; type: ADME, Microsome; conditions: time < 70 min; summary of the method: as §1
[10] = Stability in monkey liver microsomes assessed as intrinsic clearance measured per mg protein at 1 uM preincubated for 10 mins followed by reaction initiation measured upto 60 mins in presence of NADPH; type: ADME, Macaca mulatta, Microsome; conditions: rhesus monkey, time < 70 min, read-out: CLH; summary of the method: as §1
[11] = AUClast in BALB/c mouse at 2 mg/kg, iv measured for 24 hrs by LCMS analysis; type: ADME, organism-based; parameters: time 24 hrs, dose 2 mg/kg, route iv; conditions: in vivo
Summary of the method: (§3)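 Male Balb/c mice, 9 per group, dosed intravenously at 2 mg/kg. Blood was drawn into EDTA-K2 tubes at 0.083, 0.25, 0.5, 1, 2, 4, 6, 8 and 24 h. Plasma was separated by centrifugation at 2000 g for 10 min and precipitated with acetonitrile containing tolbutamide internal standard. Analysis was by LC-MS on a polar C18 column with a water/acetonitrile 0.1% formic acid gradient.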

[12] = Apparent permeability across apical to basal side in MDCK-II cells assessed as compound recovery at 10 uM measured for 120 mins by LC-MS/MS analysis; type: ADME, cell-based, Canis lupus familiaris; conditions: dog, read-out: Drug recovery
Summary of the method: (§4)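 MDCK monolayers were grown on Transwell inserts (5 x 10^4 cells/cm²) and used at day 5. Compound at 10 μM in HBSS with 10 mM Hepes, pH 7.40, was dosed apically or basolaterally and incubated at 37±1 °C. Receiver and donor samples were taken at 120 min and quantified by LC-MS/MS against an internal standard. Lucifer yellow passage below 1% confirmed monolayer integrity.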

[13] = Cmax in BALB/c mouse at 5 mg/kg, po measured for 24 hrs by LCMS analysis; type: ADME, organism-based; parameters: dose 5 mg/kg, time 24 hrs, route po; conditions: in vivo; summary of the method: as §2
[14] = target: T1, Protein cereblon/Tyrosine-protein kinase BTK (Homo sapiens) (UniProt Q06187+Q96SW2); test: PROTAC activity at CRBN/ BTK in human Ramos cells assessed as induction of BTK degradation at 100 nM incubated for 24 hrs by immunoblot analysis relative to control; type: cell-based
T1 sequence (Q06187 2-659 limits assumed): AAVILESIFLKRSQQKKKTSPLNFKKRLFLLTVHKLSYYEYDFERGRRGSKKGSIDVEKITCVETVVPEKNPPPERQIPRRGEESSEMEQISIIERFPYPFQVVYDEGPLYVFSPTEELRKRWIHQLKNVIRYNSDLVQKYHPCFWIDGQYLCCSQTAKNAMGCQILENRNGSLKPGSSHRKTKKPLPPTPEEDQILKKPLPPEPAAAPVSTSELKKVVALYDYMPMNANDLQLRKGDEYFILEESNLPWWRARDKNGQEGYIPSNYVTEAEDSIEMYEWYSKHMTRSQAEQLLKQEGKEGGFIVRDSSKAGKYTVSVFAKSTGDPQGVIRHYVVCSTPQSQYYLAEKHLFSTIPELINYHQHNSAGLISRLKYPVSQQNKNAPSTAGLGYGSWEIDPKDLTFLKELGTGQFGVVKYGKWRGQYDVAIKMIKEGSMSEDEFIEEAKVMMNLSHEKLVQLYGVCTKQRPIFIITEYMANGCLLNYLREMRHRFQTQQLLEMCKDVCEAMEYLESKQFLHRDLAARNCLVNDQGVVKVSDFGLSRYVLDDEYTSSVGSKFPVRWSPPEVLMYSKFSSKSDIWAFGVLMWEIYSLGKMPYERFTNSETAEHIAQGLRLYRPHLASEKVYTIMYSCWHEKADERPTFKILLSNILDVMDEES
T1 sequence (Q96SW2 whole entry partner): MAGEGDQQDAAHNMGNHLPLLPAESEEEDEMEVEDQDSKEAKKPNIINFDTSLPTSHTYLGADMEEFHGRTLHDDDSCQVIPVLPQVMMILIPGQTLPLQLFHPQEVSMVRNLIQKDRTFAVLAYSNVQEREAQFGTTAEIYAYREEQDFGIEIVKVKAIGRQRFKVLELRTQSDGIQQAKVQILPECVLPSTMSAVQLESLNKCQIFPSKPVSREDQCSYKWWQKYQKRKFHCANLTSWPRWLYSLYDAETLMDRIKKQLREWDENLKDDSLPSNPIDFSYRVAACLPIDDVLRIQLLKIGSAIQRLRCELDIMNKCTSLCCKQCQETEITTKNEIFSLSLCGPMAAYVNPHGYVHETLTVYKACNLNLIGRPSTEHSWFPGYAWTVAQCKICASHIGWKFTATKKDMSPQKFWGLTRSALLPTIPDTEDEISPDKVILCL
Summary of the method: (§5)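 Ramos cells in supplemented RPMI 1640 were plated at 3×10^5 cells/well and treated with compound for 24 h. Lysates in SDS sample buffer were heated at 100 °C for 15 min and run on 10% SDS-PAGE, then transferred to PVDF. Membranes were probed overnight at 4 °C for BTK, GSPT1 and β-actin.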

[15] = Half life in BALB/c mouse at 2 mg/kg, iv measured for 24 hrs by LCMS analysis; type: ADME, organism-based; conditions: in vivo; summary of the method: as §3
[16] = Stability in human liver microsomes assessed as half life at 1 uM preincubated for 10 mins followed by reaction initiation measured upto 60 mins in presence of NADPH; type: ADME, Microsome; conditions: time < 70 min; summary of the method: as §1
[17] = Oral bioavailability in BALB/c mouse at 5 mg/kg measured for 24 hrs by LCMS analysis; type: ADME, organism-based; conditions: in vivo; summary of the method: as §2
[18] = target: T1, Protein cereblon/Tyrosine-protein kinase BTK (Homo sapiens); test: PROTAC activity at CRBN/ BTK in human DOHH-2 cells assessed as induction of BTK degradation at 1.2 to 300 nM incubated for 24 hrs by immunoblot analysis; type: cell-based; conditions: dose 1.2-300 nM
Summary of the method: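 DOHH2 cells were grown in RPMI 1640 with 10% FBS, 1% penicillin-streptomycin, 1% nonessential amino acids and 50 µM 2-mercaptoethanol at 37 °C under 5% CO₂. Cells were treated with compound at various concentrations, lysed in SDS buffer and separated on 10% SDS-PAGE. Blots were transferred to PVDF and probed for BTK, with β-actin as loading control.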

[19] = Stability in dog liver microsomes assessed as half life at 1 uM preincubated for 10 mins followed by reaction initiation measured upto 60 mins in presence of NADPH; type: ADME, Canis lupus familiaris, Microsome; conditions: time < 70 min; summary of the method: as §1
[20] = Apparent volume of distribution in BALB/c mouse at 2 mg/kg, iv measured for 24 hrs by LCMS analysis; type: ADME, organism-based; conditions: in vivo, read-out: Vz; summary of the method: as §3
[21] = Apparent permeability across basal to apical side in MDCK-II cells at 10 uM measured for 120 mins by LC-MS/MS analysis; type: ADME, cell-based, Canis lupus familiaris; conditions: dog
Summary of the method: (§6)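 MDCK monolayers were grown on Transwell inserts (5 x 10^4 cells/cm²) and used at day 5. Compound at 10 μM in HBSS with 10 mM Hepes, pH 7.40, was dosed apically or basolaterally and incubated at 37±1 °C. Lucifer yellow passage below 1% confirmed monolayer integrity.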

[22] = Tmax in BALB/c mouse at 5 mg/kg, po measured for 24 hrs by LCMS analysis; type: ADME, organism-based; conditions: in vivo; summary of the method: as §2
[23] = target: T1, Protein cereblon/Tyrosine-protein kinase BTK (Homo sapiens); test: PROTAC activity at CRBN/ BTK in human Ramos cells assessed as induction of BTK degradation at 30 nM incubated for 24 hrs by immunoblot analysis; type: cell-based; summary of the method: as §5
[24] = Clearance in BALB/c mouse at 2 mg/kg, iv measured for 24 hrs by LCMS analysis; type: ADME, organism-based; conditions: in vivo; summary of the method: as §3
[25] = Apparent permeability across apical to basal side in MDCK-II cells at 10 uM measured for 120 mins by LC-MS/MS analysis; type: ADME, cell-based, Canis lupus familiaris; conditions: dog; summary of the method: as §6
[26] = Half life in BALB/c mouse at 5 mg/kg, po measured for 24 hrs by LCMS analysis; type: ADME, organism-based; conditions: in vivo; summary of the method: as §2
[27] = Apparent permeability across basal to apical side in MDCK-II cells assessed as compound recovery at 10 uM measured for 120 mins by LC-MS/MS analysis; type: ADME, cell-based, Canis lupus familiaris; conditions: dog, read-out: Drug recovery; summary of the method: as §4
[28] = Stability in mouse liver microsomes assessed as intrinsic clearance measured per mg protein at 1 uM preincubated for 10 mins followed by reaction initiation measured upto 60 mins in presence of NADPH; type: ADME, Microsome; conditions: time < 70 min, read-out: CLH; summary of the method: as §1
[29] = target: T1, Protein cereblon/Tyrosine-protein kinase BTK (Homo sapiens); test: PROTAC activity at CRBN/ BTK in human Ramos cells assessed as induction of BTK degradation at 300 nM incubated for 24 hrs by immunoblot analysis relative to control; type: cell-based; summary of the method: as §5
[30] = target: T1, Protein cereblon/Tyrosine-protein kinase BTK (Homo sapiens); test: PROTAC activity at CRBN/ BTK in human Ramos cells assessed as induction of BTK degradation at 500 nM incubated for 24 hrs by immunoblot analysis relative to control; type: cell-based; summary of the method: as §5

## Nc1ncnc2c1c(-c1ccc(Oc3ccccc3)cc1)nn2C1CCN(C2CN(C3CN(c4ccc5c(c4)C(=O)N(C4CCC(=O)NC4=O)C5=O)C3)C2)CC1 (stereo not given)
[1]
  solubility: Insoluble
[2]
  solubility: Insoluble

## Nc1ncnc2c1c(-c1ccc(Oc3ccccc3)cc1)nn2[C@@H]1CCCN(C(=O)c2ccc(CNc3ccc4c(c3)C(=O)N(C3CCC(=O)NC3=O)C4=O)cc2)C1 (stereo not given in full)
[3]
  microsomal CLint at 1 µM: 7.66 µL/min/mg
[1]
  solubility: Soluble
[4]
  half-life at 1 µM: 307 min
[5]
  microsomal CLint at 1 µM: 5.45 µL/min/mg
[6]
  half-life at 1 µM: 136 min
[7]
  microsomal CLint at 1 µM: 9.83 µL/min/mg
[8]
  AUC(0-t) at 24 h: 336 ng·h/mL
[9]
  half-life at 1 µM: 181 min
[10]
  microsomal CLint at 1 µM: 4.52 µL/min/mg
[11]
  AUC(0-t) at 24 h: 2810 ng·h/mL
[12]
  recovery at 2 h, 10 µM: 111%
[13]
  Cmax: 252 ng/mL
[2]
  solubility: Soluble
[14]
  Activity: 18.3%
[15]
  half-life: 58.8 min
[16]
  half-life at 1 µM: 141 min
[17]
  bioavailability: 4.78%
[18]
  Activity: Active
[19]
  half-life at 1 µM: 254 min
[20]
  Vd: 0.998 L/kg
[21]
  Papp B→A at 2 h, 10 µM: 0.01 ×10⁻⁶ cm/s
[22]
  Tmax: 30 min
[23]
  Activity: 20.7%
[24]
  clearance: 11.8 mL/min/kg
[25]
  Papp A→B at 2 h, 10 µM: 0.016 ×10⁻⁶ cm/s
[26]
  half-life: 31.2 min
[27]
  recovery at 2 h, 10 µM: 116%
[28]
  microsomal CLint at 1 µM: 10.2 µL/min/mg

## C=CC(=O)N1CCC[C@@H](n2nc(-c3ccc(Oc4ccccc4)cc3)c3c(N)ncnc32)C1 [IBRUTINIB]
[1]
  solubility: Soluble
[2]
  solubility: Insoluble

## CC(C)NCC(O)COc1ccc(CC(N)=O)cc1 (stereo not given) [ATENOLOL]
[12]
  recovery at 2 h, 10 µM: 94.4%
[27]
  recovery at 2 h, 10 µM: 99.5%

## Nc1ncnc2c1c(-c1ccc(Oc3ccccc3)cc1)nn2[C@@H]1CCCN(C(=O)c2ccc(Nc3ccc4c(c3)C(=O)N(C3CCC(=O)NC3=O)C4=O)cc2)C1 (stereo not given in full)
[14]
  Activity: 18.2%
[29]
  Activity: 20.1%

## Nc1ncnc2c1c(-c1ccc(Oc3ccccc3)cc1)nn2[C@@H]1CCCN(C(=O)Nc2ccc3c(c2)C(=O)N(C2CCC(=O)NC2=O)C3=O)C1 (stereo not given in full)
[30]
  Activity: 100%

## Nc1ncnc2c1c(-c1ccc(Oc3ccccc3)cc1)nn2[C@@H]1CCCN(C(=O)Cc2ccc(Nc3ccc4c(c3)CN(C3CCC(=O)NC3=O)C4=O)cc2)C1 (stereo not given in full)
[3]
  microsomal CLint at 1 µM: 95 µL/min/mg
[4]
  half-life at 1 µM: 10 min
[5]
  microsomal CLint at 1 µM: 60.3 µL/min/mg
[6]
  half-life at 1 µM: 12.1 min
[7]
  microsomal CLint at 1 µM: 96.2 µL/min/mg
[8]
  AUC(0-t) at 24 h: 357 ng·h/mL
[9]
  half-life at 1 µM: 14.6 min
[10]
  microsomal CLint at 1 µM: 139 µL/min/mg
[11]
  AUC(0-t) at 24 h: 6400 ng·h/mL
[12]
  recovery at 2 h, 10 µM: 107%
[13]
  Cmax: 364 ng/mL
[15]
  half-life: 309 min
[16]
  half-life at 1 µM: 14.4 min
[17]
  bioavailability: 2.23%
[19]
  half-life at 1 µM: 23 min
[20]
  Vd: 2.31 L/kg
[21]
  Papp B→A at 2 h, 10 µM: 0.071 ×10⁻⁶ cm/s
[22]
  Tmax: 30 min
[24]
  clearance: 5.17 mL/min/kg
[25]
  Papp A→B at 2 h, 10 µM: 0.001 ×10⁻⁶ cm/s
[26]
  half-life: 68.4 min
[27]
  recovery at 2 h, 10 µM: 101%
[28]
  microsomal CLint at 1 µM: 115 µL/min/mg
